Test results from ChEMBL document CHEMBL3351840, “Lithocarpic Acids A-N, 3,4-seco-Cycloartane Derivatives from the Cupules of Lithocarpus polystachyus” (J Nat Prod, 2014).
≈ marks a conversion by molar mass, not a printed value.

Key:
[1] = system: Bacillus subtilis; test: Antibacterial activity against Bacillus subtilis ATCC 6633 after 18 hrs by microdilution method; format: functional; settings: ATCC 6633, 18 h
[2] = system: Micrococcus luteus; test: Antibacterial activity against Micrococcus luteus ATCC 9341 after 18 hrs by microdilution method; format: functional; settings: ATCC 9341, 18 h
[3] = system: Staphylococcus aureus; test: Antibacterial activity against Staphylococcus aureus ATCC 25923 after 18 hrs by microdilution method; format: functional; settings: ATCC 25923, 18 h
[4] = system: Staphylococcus epidermidis; test: Antibacterial activity against Staphylococcus epidermidis ATCC 12228 after 18 hrs by microdilution method; format: functional; settings: ATCC 12228, 18 h
[5] = biological target: 11-beta-hydroxysteroid dehydrogenase 1 (Mus musculus) (UniProt P50172); test: Inhibition of mouse 11beta-HSD1 expressed in HEK293 cells assessed as [3H]cortisol at 10 uM by scintillation proximity assay; format: cell-based
Summary of the method: (§1)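 Single-concentration screen at 10 μM by scintillation proximity assay, read as % inhibition. Microsomes were incubated with NADPH and [3H]-cortisone. The [3H]-cortisol formed was captured by a monoclonal antibody on protein A-coated SPA beads. Glycyrrhetinic acid served as positive control.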

[6] = biological target: 11-beta-hydroxysteroid dehydrogenase 1 (Mus musculus, UniProt P50172); test: Inhibition of mouse 11beta-HSD1 expressed in HEK293 cells assessed as [3H]cortisol by scintillation proximity assay; format: cell-based
Summary of the method: (§2)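 IC50 by scintillation proximity assay. Enzyme source was microsomes from HEK293 cells stably transfected with human or murine 11β-HSD1. Microsomes were incubated with NADPH and [3H]-cortisone. Product [3H]-cortisol was captured by a monoclonal antibody coupled to protein A-coated SPA beads. Glycyrrhetinic acid served as positive control.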

[7] = biological target: T1, 11-beta-hydroxysteroid dehydrogenase 1 (Homo sapiens, UniProt P28845); test: Inhibition of human 11beta-HSD1 expressed in HEK293 cells assessed as [3H]cortisol by scintillation proximity assay; format: cell-based; summary of the method: as §2
Target sequence in this assay (P28845 whole entry): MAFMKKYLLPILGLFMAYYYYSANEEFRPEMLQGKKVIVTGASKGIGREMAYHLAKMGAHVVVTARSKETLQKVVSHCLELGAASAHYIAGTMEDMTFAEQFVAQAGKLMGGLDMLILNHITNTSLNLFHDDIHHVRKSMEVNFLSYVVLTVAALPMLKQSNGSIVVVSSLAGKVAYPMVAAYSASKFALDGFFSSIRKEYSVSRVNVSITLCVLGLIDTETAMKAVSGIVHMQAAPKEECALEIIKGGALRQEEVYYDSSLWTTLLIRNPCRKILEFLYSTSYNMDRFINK

[8] = biological target: T1, 11-beta-hydroxysteroid dehydrogenase 1; test: Inhibition of human 11beta-HSD1 expressed in HEK293 cells assessed as [3H]cortisol at 10 uM by scintillation proximity assay; format: cell-based; summary of the method: as §1
Target sequence in this assay (P28845 whole entry, looked up): as the sequence (P28845 whole entry) above

Sequence of 11-beta-hydroxysteroid dehydrogenase 1 (Mus musculus) (P50172 whole entry, looked up): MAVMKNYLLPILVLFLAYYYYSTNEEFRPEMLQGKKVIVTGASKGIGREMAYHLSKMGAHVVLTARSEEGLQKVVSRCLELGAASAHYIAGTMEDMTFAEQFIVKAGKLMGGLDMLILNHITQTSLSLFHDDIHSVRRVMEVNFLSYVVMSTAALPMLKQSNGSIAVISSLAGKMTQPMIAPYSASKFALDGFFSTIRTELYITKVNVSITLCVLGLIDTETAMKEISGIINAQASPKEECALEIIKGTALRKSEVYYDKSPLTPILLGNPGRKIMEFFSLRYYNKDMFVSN
Sequence of 11-beta-hydroxysteroid dehydrogenase 1 (Mus musculus, UniProt P50172) (P50172 whole entry): as the sequence (P50172 whole entry, looked up) above

MIC [1] [µg/mL]	MIC [2] [µg/mL]	MIC [3] [µg/mL]	MIC [4] [µg/mL]	inhibition [5] [%]	IC50 [6] [nM]	IC50 [7] [nM]	inhibition [8] [%]	SMILES
12.5 (≈ 24.3 µM)	12.5 (≈ 24.3 µM)	> 50	25 (≈ 48.6 µM)	–	–	–	–	C=C(C)[C@@H](O)CC[C@@H](COC(C)=O)[C@H]1CC[C@@]2(C)[C@@H]3CC[C@@H](C(=C)C)[C@@]4(CCC(=O)O)C[C@@]34CC[C@]12C
6.3 (≈ 13.3 µM)	12.5 (≈ 26.4 µM)	25 (≈ 52.9 µM)	25 (≈ 52.9 µM)	> 60	990	1400	> 60	C=C(C)[C@H](O)CC[C@@H](CO)[C@H]1CC[C@@]2(C)[C@@H]3CC[C@@H](C(=C)C)[C@@]4(CCC(=O)O)C[C@@]34CC[C@]12C
–	–	–	–	> 60	–	1900	> 60	C=C(C)[C@@H]1CC[C@@H]2[C@]3(CC[C@]4(C)[C@@H]([C@@H](CCC(=O)O)COC(C)=O)CC[C@@]24C)C[C@]13CCC(=O)O
> 50	> 50	> 50	> 50	–	–	–	–	C=C(C)[C@@H]1CC[C@@H]2[C@]3(CC[C@]4(C)[C@@H]([C@H]5CC[C@@H](C(C)(C)O)OC5)CC[C@@]24C)C[C@]13CCC(=O)O
3.1 (≈ 6.79 µM)	6.3 (≈ 13.8 µM)	> 50	> 50	–	–	–	–	C=C(C)[C@@H]1CC[C@@H]2[C@]3(CC[C@]4(C)[C@@H]([C@H](C)C/C=C/C(C)(C)O)CC[C@@]24C)C[C@]13CCC(=O)O
50 (≈ 105 µM)	50 (≈ 105 µM)	> 50	> 50	–	–	–	–	C=C(C)[C@@H]1CC[C@@H]2[C@]3(CC[C@]4(C)[C@@H]([C@H](C)CC[C@H](O)C(C)(C)O)CC[C@@]24C)C[C@]13CCC(=O)O
12.5 (≈ 24.3 µM)	12.5 (≈ 24.3 µM)	> 50	25 (≈ 48.6 µM)	–	–	–	–	C=C(C)[C@H](O)CC[C@@H](COC(C)=O)[C@H]1CC[C@@]2(C)[C@@H]3CC[C@@H](C(=C)C)[C@@]4(CCC(=O)O)C[C@@]34CC[C@]12C
6.3 (≈ 12.2 µM)	6.3 (≈ 12.2 µM)	25 (≈ 48.6 µM)	12.5 (≈ 24.3 µM)	> 60	740	2300	> 60	C=C(C)[C@@H]1CC[C@@H]2[C@]3(CC[C@]4(C)[C@@H]([C@@H](C/C=C/C(C)(C)O)COC(C)=O)CC[C@@]24C)C[C@]13CCC(=O)O
25 (≈ 48.8 µM)	> 50	> 50	> 50	–	–	–	–	C=C(C)C(=O)CC[C@@H](COC(C)=O)[C@H]1CC[C@@]2(C)[C@@H]3CC[C@@H](C(=C)C)[C@@]4(CCC(=O)O)C[C@@]34CC[C@]12C
6.3 (≈ 13.3 µM)	3.1 (≈ 6.56 µM)	25 (≈ 52.9 µM)	12.5 (≈ 26.4 µM)	> 60	240	1900	> 60	C=C(C)[C@@H]1CC[C@@H]2[C@]3(CC[C@]4(C)[C@@H]([C@H]5CC[C@H](C(C)(C)O)OC5)CC[C@@]24C)C[C@]13CCC(=O)O

SMILES	MIC [1] [µg/mL]	MIC [2] [µg/mL]	MIC [3] [µg/mL]	MIC [4] [µg/mL]	inhibition [5] [%]	IC50 [6] [nM]	IC50 [7] [nM]	inhibition [8] [%]
CC1COc2c(N3CCN(C)CC3)c(F)cc3c(=O)c(C(=O)O)cn1c23 (stereo not given) [OFLOXACIN]	0.013 (≈ 0.036 µM)	1.6 (≈ 4.43 µM)	0.2 (≈ 0.553 µM)	0.2 (≈ 0.553 µM)	–	–	–	–
